The structures appear in SMILES notation. Calls of active or inactive are those of the source. The calls are words filed in the database; no cut-off is given here.

Common to all, as to format: functional, organism-based
One test has as its system Escherichia coli. In words: Antimicrobial activity against Escherichia coli isolate 458 after 18 hrs. The gist of the method:
(§1)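 Ciprofloxacin and amphotericin B were run alongside as reference antimicrobials.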

Test [1] relates to Sporobolomyces salmonicolor. In words: Antimicrobial activity against Sporidiobolus salmonicolor isolate 549 after 18 hrs. The gist of the method: as §1
For another test, the system named is Staphylococcus aureus. The test is described as follows: Antimicrobial activity against methicillin-resistant Staphylococcus aureus isolate 134/93 after 18 hrs.

For the compound `COC1=Cc2cn([C@@H](Cc3ccc(O)cc3)C(=O)O)c(=O)c3ccc(-c4ccccc4)c(c23)C1=O`, the outcome (with Escherichia coli; in test [1]; in the test with Staphylococcus aureus) was inactive.
On to `COC1OC(=O)c2ccc(-c3ccccc3)c3c(O)c(O)cc1c23` (configuration not stated), for which the outcome in the test with Staphylococcus aureus was Active.
`COc1cc2c3c(ccc(-c4ccccc4)c3c1O[C@@H]1O[C@H](COC(=O)CC(=O)O)[C@@H](O)[C@H](O)[C@H]1O)C(=O)OC2`: the outcome (in the test on Escherichia coli; in test [1]) was Active.
As for `O=C1OC(O)c2cc(O)c(O)c3c(-c4ccccc4)ccc1c23` (configuration not stated), the result with Staphylococcus aureus was Active.
`O=C(O)CC(=O)OC[C@H]1O[C@@H](Oc2c(O)cc3c4c(ccc(-c5ccccc5)c24)C(=O)OC3)[C@H](O)[C@@H](O)[C@@H]1O`: the result (with Escherichia coli; in test [1]) was Active.
As to `CC(C)C[C@@H](C(=O)O)n1cc2c3c(c(-c4ccccc4)ccc3c1=O)C(=O)C(O)=C2`, the result (with Escherichia coli; in test [1]; with Staphylococcus aureus) was inactive.
With `O=C1C(O)=Cc2cn([C@@H](Cc3ccccc3)C(=O)O)c(=O)c3ccc(-c4ccccc4)c1c23`, the result (with Escherichia coli; in test [1]; in the test with Staphylococcus aureus) was inactive.
Take `O=C1C(O)=Cc2cn(CCCC[C@@H](C(=O)O)n3cc4c5c(c(-c6ccccc6)ccc5c3=O)C(=O)C(O)=C4)c(=O)c3ccc(-c4ccccc4)c1c23`: the result (in the test on Escherichia coli; in test [1]; in the test on Staphylococcus aureus) was inactive.
On to `O=C1OC(C(=O)O)c2cc(O)c(O)c3c(-c4ccccc4)ccc1c23` (configuration not stated), for which the outcome (in the test on Escherichia coli; in test [1]) was Active.
In the case of `COC1=Cc2cn([C@H](CC(C)C)C(=O)O)c(=O)c3ccc(-c4ccccc4)c(c23)C1=O`, the result (in the test on Escherichia coli; in test [1]; with Staphylococcus aureus) was inactive.
In the case of `CSCC[C@@H](C(=O)O)n1cc2c3c(c(-c4ccccc4)ccc3c1=O)C(=O)C(O)=C2`, the result (in the test with Escherichia coli; in test [1]; in the test on Staphylococcus aureus) was inactive.
Turning to `O=C1OCc2cc(O)c(O)c3c(-c4ccccc4)ccc1c23`, the outcome (in the test with Escherichia coli; in test [1]) was Active.
On to `O=C1C(O)=Cc2c3n(c(=O)c4ccc(-c5ccccc5)c1c24)[C@H](C(=O)O)CS3`, for which the result (in the test with Escherichia coli; in test [1]; with Staphylococcus aureus) was inactive.
Consider `CC(C)C[C@H](C(=O)O)n1cc2c3c(c(-c4ccccc4)ccc3c1=O)C(=O)C(O)=C2`, for which the outcome (in the test on Escherichia coli; in test [1]; in the test on Staphylococcus aureus) was inactive.
With `O=C1C(O)=Cc2coc(=O)c3ccc(-c4ccccc4)c1c23`, in the test with Staphylococcus aureus, the outcome was Active.
With `COC1=Cc2cn([C@@H](Cc3ccccc3)C(=O)O)c(=O)c3ccc(-c4ccccc4)c(c23)C1=O`, the result (in the test with Escherichia coli; in test [1]; with Staphylococcus aureus) was inactive.
Regarding `COC1=Cc2cn([C@@H](Cc3c[nH]c4ccccc34)C(=O)O)c(=O)c3ccc(-c4ccccc4)c(c23)C1=O`, the outcome (in the test on Escherichia coli; in test [1]; in the test on Staphylococcus aureus) was inactive.
Regarding `C[C@@H]1[C@H](O)[C@@H](C)/C=C/C=C/C=C/C=C/C=C/C=C/C=C/[C@H](O[C@@H]2O[C@H](C)[C@@H](O)[C@H](N)[C@@H]2O)C[C@@H]2O[C@](O)(C[C@@H](O)C[C@@H](O)[C@H](O)CC[C@@H](O)C[C@@H](O)CC(=O)O[C@H]1C)C[C@H](O)[C@H]2C(=O)O`, the outcome (with Escherichia coli; in test [1]) was Active.
On to `O=C1C(O)=Cc2cn(CCO)c(=O)c3ccc(-c4ccccc4)c1c23`, for which the result (with Escherichia coli; in test [1]; in the test with Staphylococcus aureus) was inactive.
For `O=C(O)c1cn(C2CC2)c2cc(N3CCNCC3)c(F)cc2c1=O`, the result (in the test on Escherichia coli; in test [1]) was Active.
Regarding `COc1cc2c3c(ccc(-c4ccccc4)c3c1O)C(=O)OC2OC` (configuration not stated), the result with Staphylococcus aureus was Active.
Take `O=C1C(O)=Cc2cn([C@H](Cc3ccccc3)C(=O)O)c(=O)c3ccc(-c4ccccc4)c1c23`: the result (with Escherichia coli; in test [1]; in the test on Staphylococcus aureus) was inactive.
Regarding `O=C1OC(C(=O)O)c2cc(O)c(O[C@@H]3O[C@H](CO)[C@@H](O)[C@H](O)[C@H]3O)c3c(-c4ccccc4)ccc1c23` (some centres not stated), the outcome (with Escherichia coli; in test [1]) was Active.
With `COC1=Cc2cn([C@H](Cc3ccccc3)C(=O)O)c(=O)c3ccc(-c4ccccc4)c(c23)C1=O`, the outcome (in the test on Escherichia coli; in test [1]; in the test with Staphylococcus aureus) was inactive.

For the origin of these results see ChEMBL document CHEMBL4251676, “Precursor-Directed Biosynthesis of Phenylbenzoisoquinolindione Alkaloids and the Discovery of a Phenylphenalenone-Based Plant Defense Mechanism” (J Nat Prod, 2018).
